High-throughput results as filed in PubChem.
FGF22 binding: binders of human FGF22 protein, primary screen, FGF22 synaptogenesis inhibitor project, biophysical, thermal shift, single point | actives 1.5% (n = 340,000) | recombinant FGF22 thermal shift, SYPRO orange fluorescence; percent of sucrose octasulfate shift, DMSO zero | AID 651658, 2012 | Fibroblast growth factor 22 (Homo sapiens), Q9HCT0 | activity (Tm shift, normalised), % at 9.99 µM;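 active = mean Tm shift, scaled 0 neutral to 100 positive control, at about 1.3% or above, every replicate too, limit read from the data; inconclusive = no clear call, values can overlap the other calls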
Target sequence (Q9HCT0 whole entry, looked up): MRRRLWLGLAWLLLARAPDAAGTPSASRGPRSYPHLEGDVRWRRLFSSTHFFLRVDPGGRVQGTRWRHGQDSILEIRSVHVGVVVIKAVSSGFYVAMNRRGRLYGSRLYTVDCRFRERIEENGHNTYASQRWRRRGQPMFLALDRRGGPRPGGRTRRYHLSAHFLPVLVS
FN deposit inh: inhibitors of fibronectin matrix deposition, primary screen, AH1F cells, Alexa488-fibronectin fluorescence, plate reader; AH1F fibroblasts, overnight; actives 0.086% (n = 350,000); inhibition, % at 12.6 µM; AID 743247, 2014;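 active = mean inhibition across replicates of 30% or more, regardless of how many single replicates reach that level; inconclusive = mean under 30% yet at least half of replicates reach 30%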
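Assay system: AH1F fibroblasts / Quantity: 10000 cells per well / Medium: DMEM plus 2% serum, read in PBS / Reagent: labelled fibronectin 24 nM / Dosing: single dose, pinned / Times: 1 h cell attachment, overnight exposure to compound and label / Signal: fluorescence, ex 485 nm, em 525 nm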
EWS-Fli inh: EWS/Fli-driven NR0B1 reporter inhibitors, primary screen, A673 cells, NR0B1 luciferase, luminescence, MLPCN library. viability-normalised. inhibition, % at 12.6 µM. actives 0.67% (n = 350,000). AID 651661, 2012;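 active = mean inhibition of at least 50% after viability correction, with every replicate also passing that limit; inconclusive = mean reaches 50% but only one of two replicates passes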;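 note: firefly luciferase signal divided by Alamar Blue viability fluorescence both relative to DMSO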
PAX8 reporter: inhibitors of PAX8-driven TPO luciferase reporter, primary screen, RMG-I cells, single concentration; SteadyGlo, 24 h; inhibition, % at 12.6 µM; actives 1.2% (n = 360,000); AID 652154, 2013;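 active = mean replicate inhibition at least 60% with every replicate also reaching 60%; inconclusive = only one of the two criteria is met; inactive = mean below 60% and not all replicates reaching 60%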;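 note: luciferase light reporting Pax8 driven TPO promoter activity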
PGC1a acetyl inh: inhibitors of PGC1a acetylation signal, primary screen, cell-based, U2OS, AlphaScreen, inhibitor mode | inhibition, % at 15.6 µM | AlphaScreen anti-acetyl-lysine; with virally co-expressed GCN5 acetyltransferase | actives 0.17% (n = 350,000);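 active = every replicate shows inhibition of at least 40%; inconclusive = mean inhibition at least 40% but some replicate below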
Env fusion inh: inhibitors of HIV-1 Env-driven cell-cell fusion, primary screen, HeLa-JRFL effector, CEM21 target cells, luciferase | inhibition, % at 12.3 µM | actives 1.1% (n = 360,000);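 active = mean replicate inhibition score of at least 50 and every replicate individually at or above 50; inconclusive = only one of the two criteria met; inactive = mean below 50 and not all replicates reaching 50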
A number is an active result; - = inactive; ? = inconclusive; . = not tested or not shown; ! = a repeat was not active. Compounds with a hit are over-represented: about 3.1% of the library has one in this group of screens.

SMILES	FGF22 binding	FN deposit inh	EWS-Fli inh	PAX8 reporter	PGC1a acetyl inh	Env fusion inh
CCC1CCCCN1C(=O)CCc1nnc(C2CCCCC2)o1 (centres undefined)	43	-	-	-	-	-
COc1ccc(/C=C/C(=O)Nc2cc(S(=O)(=O)N3CCOCC3)ccc2N2CCCC2)cc1OC	43	.	-	-	-	-
C[C@@H]1CN([C@@H](C)CO)C(=O)c2cc(NC(=O)Nc3cccc4ccccc34)ccc2O[C@@H]1CN(C)Cc1ccc2c(c1)OCO2	-	.	-	76	-	-
Cc1cccc(N2C(=O)N3[C@H](c4ccc(Br)cc4)[C@@H]4C(=O)N(C(C)(C)C)C(=O)[C@@H]4[C@]3(C)C2=O)c1	-	.	-	-	-	112
CCC(=O)N1CC[C@H]2[C@H](CO)Nc3ccc(-c4ccc(OC)cc4)cc3[C@H]21	-	-	-	-	-	.
COc1ccc2c3c(n(C)c2c1)[C@@H](CO)N(C(=O)C1CCCC1)CC31CCN(Cc2cccc(F)c2)CC1	-	.	-	-	.	.
CCCc1nc([N+](=O)[O-])c(S(=O)(=O)c2ccccc2)n1CC(C)C	-	.	-	86	.	-
CN(C)CCCN(C(=O)COc1ccc(Cl)cc1)c1nc2cc3c(cc2s1)OCO3	-	-	61.2	-	-	-
CS(=O)(=O)c1ccc(Cl)c(NC(=O)CCc2ccccc2)c1	43	-	-	-	-	-
O=C(C[C@@H]1CC[C@H](NS(=O)(=O)c2ccc(F)cc2)[C@@H](CO)O1)N1CCc2ccccc2C1	-	.	-	-	-	-
CC[C@@]1(C(=O)OC)N[C@H](CN(C)C(=O)c2ccccc2)[C@@H]2C(=O)N(Cc3ccccc3)C(=O)[C@@H]21	-	-	-	-	.	-
COCC(=O)Nc1ccc2c(c1)C(=O)N(C)[C@H]1CC[C@@H](CC(=O)Nc3ccccc3)O[C@@H]1CO2	-	-	-	-	-	-
COc1ccc(S(=O)(=O)N(C)C[C@@H]2Oc3ccc(NC(=O)Nc4ccc(C(F)(F)F)cc4)cc3C(=O)N([C@H](C)CO)C[C@H]2C)cc1	-	-	-	.	-	-
O=C(O)c1ccccc1CN1C[C@H]2O[C@H](CNS(=O)(=O)c3ccc(Cl)cc3)CC[C@H]21	.	.	-	-	-	-
O=C(CSc1nnc(-c2ccc(Br)cc2)o1)Nc1cccc2ccccc12	-	.	-	.	-	.
Cc1ccc(S(=O)(=O)N(C)C[C@H]2OCCCC[C@H](C)Oc3ccc(NS(=O)(=O)c4ccc(Cl)cc4)cc3C(=O)N([C@H](C)CO)C[C@H]2C)cc1	-	-	-	-	-	-
CCOC(=O)c1cnc(-c2ccccc2)nc1N1CC(C)OC(C)C1 (centres undefined)	43	-	-	-	-	-
COc1ccc(Cn2nnnc2C(c2cc3cccc(C)c3[nH]c2=O)N2CCOCC2)cc1 (centres undefined)	.	-	.	.	-	86.0
CN(Cc1cnn(Cc2ccccc2)c1)C(=O)c1cccc(S(=O)(=O)N2CCOCC2)c1	-	.	-	-	-	.
C[C@@H]1CCCCO[C@@H](CN(C)S(=O)(=O)c2ccc(Cl)cc2)[C@H](C)CN([C@H](C)CO)C(=O)c2cc(NS(=O)(=O)c3ccc(Cl)cc3)ccc2O1	-	-	-	90	-	-
Cc1ccc(C)c2sc(NC(=O)CN3C(=O)CCC3=O)nc12	43	-	-	-	-	-
CN1CCN(C(=O)C[C@H]2CC[C@@H](NC(=O)c3ccc4c(c3)OCO4)[C@@H](CO)O2)CC1	-	-	-	-	-	-
Cc1ccc(NS(=O)(=O)c2ccc(Cl)c(N=Nc3c(O)[nH]c(=O)[nH]c3=O)c2)cc1Cl	-	-	-	-	-	-
C[C@@H]1CN([C@H](C)CO)C(=O)c2cccc(NC(=O)Nc3cccc4ccccc34)c2O[C@H]1CN(C)C(=O)Nc1ccc(C(F)(F)F)cc1	-	.	-	81	-	-
CC1(C(=O)NCc2cccs2)Cc2c(-c3cccc(C(F)(F)F)c3)ccnc2O1 (centres undefined)	-	-	55	-	-	-
SMILES	FGF22 binding	FN deposit inh	EWS-Fli inh	PAX8 reporter	PGC1a acetyl inh	Env fusion inh
O=c1cc(CO)oc(CN2CCCC2)c1O	.	.	.	.	-	.
O=[N+]([O-])c1cc(CN2CCN(c3ccccc3)CC2)c(O)c2ncccc12	43	.	-	-	-	-
Nc1nc2ccccc2n1C(=O)c1ccc(F)cc1	-	-	-	-	-	-
Cc1ccc(-c2ccc3c(c2)O[C@@H](CN(C)C(=O)Nc2ccccc2)[C@@H](C)CN([C@H](C)CO)S3(=O)=O)cc1	-	-	-	68.3	-	-
Cc1cccc(S(=O)(=O)N2C[C@H](O)COC[C@@H]3O[C@@H](CC(=O)Nc4ccc(-c5ccccc5)cc4)CC[C@H]32)c1	-	-	-	-	-	-
CSCCC(Nc1ncnc2ccc(Br)cc12)C(=O)O (centres undefined)	-	.	.	.	-	-
COc1cc(NC(=O)c2cc(C)on2)cc(C(=O)Nc2cccc(C(F)(F)F)c2)c1	-	-	-	86	.	-
CCC(=O)N1CC[C@@H]2[C@H](CO)Nc3ccc(-c4ccc(C(=O)N(C)C)cc4)cc3[C@@H]21	-	-	-	-	-	.
COc1ccc(S(=O)(=O)Nc2ccc3c(c2)C(=O)N([C@H](C)CO)C[C@@H](C)[C@H](CN(C)C(=O)C2CCCCC2)OCCCC[C@@H](C)O3)cc1	1.5	.	-	-	-	-
COc1ccc(NC(=O)c2nc[nH]c2C(=O)N(C)CCO)cc1	42.9	-	-	-	.	-
CC(C)c1ccc(/C=C(\c2nc3ccccc3[nH]2)S(=O)(=O)c2ccccc2)cc1	.	-	.	87	.	-
Cc1c(Cl)c(C(F)(F)F)nn1CC(=O)NCc1ccco1	42.9	-	-	-	.	-
CCOC(=O)Nc1ccc2c(c1)N(C(=O)CCN(CC)CC)c1ccccc1S2=O (centres undefined)	-	-	-	109	-	-
C[C@H]1CN([C@@H](C)CO)C(=O)c2cc(C#CCc3ccccc3)cnc2O[C@@H]1CN(C)CC1CCCC1	-	.	-	.	-	.
C/C=C/C(=O)OCC(=O)Nc1cc(OC)c([N+](=O)[O-])cc1C	-	.	-	-	-	-
CSC1=NC(=O)/C(=C/c2ccc(SC)cc2)S1	43	-	-	-	.	-
COc1cc(/C=C2\COC/C(=C\c3cc(OC)c(OC)c(OC)c3)C2=O)cc(OC)c1OC	-	-	74	106	.	110
COc1ccc(-c2ccc(C)cc2)cc1[C@H]1[C@H]2C=CC[C@@H](C)[C@@H]2C(=O)N1Cc1ccccc1	-	-	-	-	-	56
Cn1nnnc1Sc1ncnc2scc(-c3ccc[nH]3)c12	-	-	-	99	-	-
CCCCc1ccc(NC(=S)N2CCN(c3ccccn3)CC2)cc1	-	-	-	-	-	-
Cc1cc(C(=O)N2CC=C(c3ccccc3)CC2)c2ccccc2n1	-	-	72	-	.	-
O=C(COC(=O)CCC(=O)c1ccc(Cl)cc1)NCc1ccc(F)cc1	43	-	-	-	-	-
